Hits are enriched below; roughly 0.72% of the tested compounds scored in any of these assays.
bIAP inh: bovine intestinal alkaline phosphatase inhibitors, primary screen, selectivity assay for TNAP inhibitor project, biochemical, bovine IAP, CDP-star luminescence; alkaline phosphatase, intestinal [Bos taurus]; purified bovine IAP, 30 min; inhibition, % at 20 µM; AID 1019, 2008; 190,000 tested, under 10 active;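 active means over 50% inhibition of intestinal alkaline phosphatase at 20 µM in the single-dose screen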
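System: Purified bovine intestinal alkaline phosphatase (IAP) enzyme | Input: IAP diluted 1/65,000,000 in the well | Also added: CDP-star chemiluminescent phosphatase substrate, 30 µM final | Dosing: 20 µM single dose | Times: Enzyme reaction for 30 min at room temperature | Detection: Luminescence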
hIAP block: human IAP inhibitors, primary screen, biochemical, luminescence, uHTS; inhibition, % at 10 µM; Intestinal-type alkaline phosphatase (Homo sapiens), P09923; purified IAP, CDP-Star luminescence, 30 min; 330,000 tested, 0.12% active;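 active means inhibition reaching a set limit with compound at 10 µM in the primary screen, cut at about 35% in these data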;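 further: plate controls were DMSO wells with enzyme for no effect and no-enzyme buffer wells for full effect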
Target sequence (P09923 whole entry, looked up): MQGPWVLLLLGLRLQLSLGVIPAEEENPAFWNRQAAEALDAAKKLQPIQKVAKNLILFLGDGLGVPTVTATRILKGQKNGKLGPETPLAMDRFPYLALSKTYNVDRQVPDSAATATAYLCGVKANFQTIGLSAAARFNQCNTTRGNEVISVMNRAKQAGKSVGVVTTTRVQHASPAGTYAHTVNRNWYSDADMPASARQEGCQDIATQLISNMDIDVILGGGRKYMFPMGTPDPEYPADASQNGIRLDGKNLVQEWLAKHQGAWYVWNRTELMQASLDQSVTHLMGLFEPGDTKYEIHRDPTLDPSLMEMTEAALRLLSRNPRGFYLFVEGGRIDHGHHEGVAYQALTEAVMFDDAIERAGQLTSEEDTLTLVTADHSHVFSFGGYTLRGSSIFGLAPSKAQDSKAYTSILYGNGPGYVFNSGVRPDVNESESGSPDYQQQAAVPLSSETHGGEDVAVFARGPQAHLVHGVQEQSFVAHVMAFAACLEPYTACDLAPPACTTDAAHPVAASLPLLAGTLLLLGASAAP
hIAP activ: human IAP activators, primary screen, biochemical, luminescence, uHTS; Intestinal-type alkaline phosphatase (Homo sapiens), P09923; purified human IAP, CDP-Star luminescence, 30 min; active compounds read high; 1 = vehicle-only enzyme, 0 = enzyme-free background; activation factor at 10 µM; 330,000 tested, 0.16% active; AID 2524, 2010;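 active means activation factor of the enzyme at least 2-fold when tested at 20 µM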
mIAP inh: inhibitors of mouse IAP, primary screen, biochemical, luminescence, uHTS. inhibition, % at 10 µM. purified mouse IAP, CDP-Star luminescence, 30 min. 330,000 tested, 0.2% active. intestinal alkaline phosphatase [Mus musculus];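 active means inhibition of at least 40% at 10 µM in the primary screen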;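 further: plate controls were DMSO with enzyme for no effect and no enzyme wells for full effect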
mIAP act: activators of mouse IAP, primary screen, biochemical, luminescence, uHTS; intestinal alkaline phosphatase [Mus musculus]; muIAP, CDP-Star luminescence, 30 min; active compounds read high; 1 = vehicle-only enzyme signal, 0 = enzyme-free wells; activation factor at 10 µM; 330,000 tested, 0.24% active;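 active means activation factor of at least 2 at 20 µM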
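Assay system: mouse IAP enzyme / Compound: DMSO-dissolved test compounds / Timing: 30 min, room temperature / Measured by: luminescence from enzymatic CDP-Star hydrolysis / Control set: DMSO-only wells, enzyme-free buffer wells as negative control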
bIAP act: bovine intestinal alkaline phosphatase activators, primary screen, biochemical, bovine IAP, CDP-star luminescence; alkaline phosphatase, intestinal [Bos taurus]; purified bovine IAP, 30 min; active compounds read high; fold of DMSO-control signal, blank-subtracted; activation factor at 20 µM; 200,000 tested, 0.17% active; AID 1016, 2008;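 active means activation factor of 2 or more at 20 µM, a signal rise over negative controls twice the positive control's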
hIAP act confirm: human IAP activators, confirmation, biochemical, luminescence, single concentration, uHTS hits. shares compounds with hIAP activ. purified IAP, CDP-Star luminescence, 30 min; active compounds read low. activation (%Activity, negative = activation), % at 8.3 µM. 880 tested, 10% active;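 active means at least twofold enzyme activation in any of six single-dose repeats, which the averaged readout prints as negative percent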
Numbers without * were called inactive; . = no result shown.

SMILES	bIAP inh	hIAP block	hIAP activ	mIAP inh	mIAP act	bIAP act	hIAP act confirm
O=C(CCCN1C(=O)/C(=C\c2ccccc2)SC1=S)Nc1ccc(O)cc1C(=O)O	.	-4	1	0	1	.	.
Cc1ccc(NC(=S)NCCSc2ccc(Cl)cc2)cc1	-8	-133	2.3*	-127	2.3*	1.1	-9
CN(C)c1ccc(NC(=O)Nc2cccc(Cl)c2)cc1	4	13	0.87	-20	1.2	1	.
Brc1ccc(C2=Nn3cnnc3SC2)cc1	.	-4	1	3	0.97	.	.
CCc1ccc(N=C2N=C(N)c3ccccc32)cc1	8	38*	0.62	4	0.96	0.9	21
Cc1ccc2c(CC(=O)NCCc3ccc(S(N)(=O)=O)cc3)coc2c1	.	-2	1	5	0.95	.	.
O=C(c1ccc(Cl)c(S(=O)(=O)N2CCCC2)c1)N1CCN(c2ncccn2)CC1	-11	1	0.99	1	0.99	1.1	.
O=C(Cc1coc2ccc3ccccc3c12)NCc1ccccc1	21	-103	2*	-7	1.1	0.8	59
COc1ccc(Cl)cc1NC(=O)CC1S/C(=N/N=C2CCCCCC2)NC1=O (stereo not given)	.	-13	1.1	11	0.89	.	.
Cc1ccc(S(=O)(=O)Nc2nc3ccccc3nc2NCc2ccco2)cc1	5	-112	2.1*	4	0.96	1	19
Cn1cc(CNCc2cnc3ccccn23)c(-c2ccc(Oc3ccccc3)cc2)n1	-17	-169	2.7*	1	0.99	1.2	2
CC(C)Cc1nc2ccccc2[nH]1	.	-41	1.4	0	1	.	.
CCCCN1C(=O)/C(=C/C=C2\SCCN2C)SC1=S	28	44*	0.56	25	0.75	0.7	-4
Cc1ccc(NC(=O)CN2CCN(C)CC2)cc1Br	.	-11	1.1	-7	1.1	.	.
CCCC(=O)Nc1nnc(-c2ccco2)s1	4	-2	1	9	0.91	1	.
CCOC(=O)/C(=N/Nc1ccccc1)c1csc(Nc2ccccc2)n1	33	1	0.99	17	0.83	0.7	.
O=C(NC(=S)NCc1ccccc1)c1cccs1	.	40*	0.6	1	0.99	.	13
Cc1ccc(-c2cc(C(=O)N/N=C/c3ccccc3O)n[nH]2)o1	.	-214	3.1*	16	0.84	.	39
c1ccc(-c2nc(NCCCN3CCOCC3)c3ccccc3n2)cc1	4	-104	2*	0	1	1	-9
CCOc1cccc(/C=C2\NC(=S)N(c3ccccc3)C2=O)c1O	.	4	0.96	10	0.9	.	.
Cc1cccc(-n2ncc3c(NNC(=O)c4ccco4)ncnc32)c1	.	-247	3.5*	4	0.96	.	-74*
CCOP(=O)(OCC)C(NC(=O)Nc1ccc(Cl)c(Cl)c1)C(N)=O (stereo not given)	.	7	0.93	-12	1.1	0.4	.
N#CCN1C(=S)N=C(Nc2cccc(Cl)c2)C12CCCCC2	-2	-106	2.1*	-13	1.1	1	-55*
Cc1cc(C)n(C(=O)C23CC4CC(CC(C4)C2)C3)n1	2	-136	2.4*	14	0.86	1	-126*
O=C(NNC(=O)c1ncc(Cl)c(Cl)c1Cl)c1ccc(F)cc1	.	-116	2.2*	11	0.89	.	-2
SMILES	bIAP inh	hIAP block	hIAP activ	mIAP inh	mIAP act	bIAP act	hIAP act confirm
C=CCn1c(-c2ccc(OC)cc2)nc2ccccc21	13	1	0.99	7	0.93	0.9	.
CN(C)c1ccc(NC(=O)Nc2csc3ccccc23)cc1	.	-100	2	-36	1.4	.	-84
Cc1c(Br)c([N+](=O)[O-])nn1C(C)C(=O)N1CCc2ccccc2C1 (stereo not given)	.	-18	1.2	10	0.9	.	.
C1CCC(Nc2nc3nonc3nc2N2CCSCC2)C1	-9	37*	0.63	-3	1	1.1	-3
Cc1ccc(N/C=C/C(=O)c2ccco2)c(O)c1	.	-116	2.2*	15	0.85	.	-35
CSc1ccc(CN2CCN(C(=O)CC(C)C)CC2)cc1	.	-3	1	-9	1.1	.	.
CCOc1cc(/C=C2/C(=O)NN(c3cccc(Cl)c3)C2=O)ccc1O	.	33	0.67	16	0.83	.	.
O=C(NNC(=O)c1nc2ccccc2[nH]1)OCc1ccccc1	.	-161	2.6*	12	0.88	.	-25
COc1ccc(S(=O)(=O)NC2CCCC2)cc1C(N)=O	.	7	0.93	4	0.95	.	.
CCOC(=O)C1(Cc2cccc(OC)c2)CCCN(C(=O)CCN2CCCO2)C1 (stereo not given)	.	-10	1.1	-6	1.1	.	.
O=C(CSc1nnc(-c2ccccc2O)n1Cc1ccccc1)NNC(=O)c1ccccc1O	-4	-146	2.5*	20	0.8	1	-41
COc1cc(CN(C)CCc2ccccc2)ccc1OCc1ccccc1	1	-47	1.5	-1	1	1	.
Cc1cc(C(=O)NNC(=O)COc2c(C)cc(Br)cc2C)n[nH]1	.	-120	2.2*	22	0.78	.	0
CSc1ccccc1C(=O)N(C)C(c1ccccc1)c1ccccc1	.	-4	1	-3	1	.	.
C=CCN1C(=O)/C(=C/C=C2/N(CC)c3ccc(S(=O)(=O)N(C)C)cc3N2CC)SC1=S	14	36*	0.64	27	0.73	0.9	0
CC1Cn2c(nnc2C23CC4CC(CC(C4)C2)C3)S1 (stereo not given)	-6	-104	2*	3	0.97	1.1	95
COc1cc(CN2CCc3ccc(NC(=O)CCc4ccccc4OC)cc3C2)ccc1O	.	36*	0.64	-20	1.2	.	-24
NC(=O)CSc1ccc(-c2ccc(F)cc2)nn1	-2	16	0.84	1	0.99	1	.
